Test results: PMC2939729 (Cancer cell, 2010)

Tests used:
[1] = Tolerability experiments in mice, 14 days
[2] = molecular target: T1, DCAMKL2 (Homo sapiens, UniProt Q8N568); assay: in vitro ATP-site competition binding assay, panel of 402 kinases; details: 10 μM inhibitor
T1 sequence (Q8N568 1-766): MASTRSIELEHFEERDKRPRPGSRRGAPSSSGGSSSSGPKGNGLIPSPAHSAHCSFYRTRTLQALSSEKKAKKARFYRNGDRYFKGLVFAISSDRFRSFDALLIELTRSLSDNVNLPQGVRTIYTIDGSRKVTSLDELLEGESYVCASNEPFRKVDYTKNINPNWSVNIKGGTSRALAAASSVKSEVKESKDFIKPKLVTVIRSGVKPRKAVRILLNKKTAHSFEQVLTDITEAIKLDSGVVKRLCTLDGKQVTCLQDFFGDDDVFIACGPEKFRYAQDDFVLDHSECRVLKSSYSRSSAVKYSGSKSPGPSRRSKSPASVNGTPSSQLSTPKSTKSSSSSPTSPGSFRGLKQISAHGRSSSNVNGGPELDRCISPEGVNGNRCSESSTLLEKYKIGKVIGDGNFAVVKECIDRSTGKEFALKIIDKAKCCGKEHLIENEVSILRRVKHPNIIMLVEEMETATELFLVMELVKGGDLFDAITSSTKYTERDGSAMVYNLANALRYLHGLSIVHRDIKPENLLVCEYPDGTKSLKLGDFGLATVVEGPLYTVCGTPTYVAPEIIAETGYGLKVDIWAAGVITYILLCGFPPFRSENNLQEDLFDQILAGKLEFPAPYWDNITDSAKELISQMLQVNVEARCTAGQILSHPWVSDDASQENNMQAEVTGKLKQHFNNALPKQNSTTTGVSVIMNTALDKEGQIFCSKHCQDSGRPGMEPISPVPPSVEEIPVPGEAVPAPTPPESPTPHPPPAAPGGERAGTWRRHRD

[3] = tested on: ERK1/2; assay: EGF-induced ERK1/2 activation in HeLa cells; assay type: cell-based, human; details: 1 μM compound for one hour, EGF 17 min
[4] = tested on: basic fibroblast growth factor (bFGF) induced angiogenesis; assay: bFGF-induced angiogenesis in Matrigel plugs; assay type: in vivo; details: mice, Matrigel with 400 ng/mL bFGF, treated for 6 days
In short: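 Mice were implanted with Matrigel containing 400 ng/mL bFGF and treated with test compound or vehicle for 6 days, starting the next day. Plugs were harvested, sectioned and stained with Masson's trichrome (6 mice, 9 slices), and plug hemoglobin content was measured. Student's t test was used.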

[5] = molecular target: T2, BMK1 (Homo sapiens, UniProt Q13164); assay: EGF-induced BMK1 activation in HeLa cells; assay type: cell-based; details: 1 μM compound for one hour, EGF 17 min
Target sequence in this assay (Q13164 whole entry): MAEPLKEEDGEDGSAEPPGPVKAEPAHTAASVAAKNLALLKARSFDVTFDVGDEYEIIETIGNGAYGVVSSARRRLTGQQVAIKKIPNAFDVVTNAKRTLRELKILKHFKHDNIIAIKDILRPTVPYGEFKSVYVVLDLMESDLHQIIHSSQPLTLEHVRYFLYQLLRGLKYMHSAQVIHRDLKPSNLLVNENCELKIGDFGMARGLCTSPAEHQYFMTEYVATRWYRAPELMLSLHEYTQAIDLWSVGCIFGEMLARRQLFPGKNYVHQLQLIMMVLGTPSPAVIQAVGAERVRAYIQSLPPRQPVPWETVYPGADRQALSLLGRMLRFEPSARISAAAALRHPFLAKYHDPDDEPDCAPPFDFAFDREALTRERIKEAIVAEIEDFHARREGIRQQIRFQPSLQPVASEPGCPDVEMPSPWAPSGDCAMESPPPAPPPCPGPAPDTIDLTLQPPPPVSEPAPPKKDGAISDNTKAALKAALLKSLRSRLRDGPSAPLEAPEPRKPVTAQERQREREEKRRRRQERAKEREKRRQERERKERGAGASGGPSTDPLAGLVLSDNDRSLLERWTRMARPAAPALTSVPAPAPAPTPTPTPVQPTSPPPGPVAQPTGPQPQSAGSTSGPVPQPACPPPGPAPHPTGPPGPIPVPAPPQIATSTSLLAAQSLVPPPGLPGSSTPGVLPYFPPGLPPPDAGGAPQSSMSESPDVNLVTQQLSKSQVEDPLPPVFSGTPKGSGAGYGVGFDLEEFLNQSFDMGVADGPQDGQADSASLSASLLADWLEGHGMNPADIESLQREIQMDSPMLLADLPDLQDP

[6] = molecular target: T2, BMK1; assay: in vitro ATP-site competition binding assay, panel of 402 kinases; details: 10 μM inhibitor
Target sequence in this assay (Q13164 whole entry, species assumed): as the sequence (Q13164 whole entry) above

[7] = molecular target: T3, PLK4 (Homo sapiens, UniProt O00444); assay: as above; details: 10 μM inhibitor
T3 sequence (O00444 1-970): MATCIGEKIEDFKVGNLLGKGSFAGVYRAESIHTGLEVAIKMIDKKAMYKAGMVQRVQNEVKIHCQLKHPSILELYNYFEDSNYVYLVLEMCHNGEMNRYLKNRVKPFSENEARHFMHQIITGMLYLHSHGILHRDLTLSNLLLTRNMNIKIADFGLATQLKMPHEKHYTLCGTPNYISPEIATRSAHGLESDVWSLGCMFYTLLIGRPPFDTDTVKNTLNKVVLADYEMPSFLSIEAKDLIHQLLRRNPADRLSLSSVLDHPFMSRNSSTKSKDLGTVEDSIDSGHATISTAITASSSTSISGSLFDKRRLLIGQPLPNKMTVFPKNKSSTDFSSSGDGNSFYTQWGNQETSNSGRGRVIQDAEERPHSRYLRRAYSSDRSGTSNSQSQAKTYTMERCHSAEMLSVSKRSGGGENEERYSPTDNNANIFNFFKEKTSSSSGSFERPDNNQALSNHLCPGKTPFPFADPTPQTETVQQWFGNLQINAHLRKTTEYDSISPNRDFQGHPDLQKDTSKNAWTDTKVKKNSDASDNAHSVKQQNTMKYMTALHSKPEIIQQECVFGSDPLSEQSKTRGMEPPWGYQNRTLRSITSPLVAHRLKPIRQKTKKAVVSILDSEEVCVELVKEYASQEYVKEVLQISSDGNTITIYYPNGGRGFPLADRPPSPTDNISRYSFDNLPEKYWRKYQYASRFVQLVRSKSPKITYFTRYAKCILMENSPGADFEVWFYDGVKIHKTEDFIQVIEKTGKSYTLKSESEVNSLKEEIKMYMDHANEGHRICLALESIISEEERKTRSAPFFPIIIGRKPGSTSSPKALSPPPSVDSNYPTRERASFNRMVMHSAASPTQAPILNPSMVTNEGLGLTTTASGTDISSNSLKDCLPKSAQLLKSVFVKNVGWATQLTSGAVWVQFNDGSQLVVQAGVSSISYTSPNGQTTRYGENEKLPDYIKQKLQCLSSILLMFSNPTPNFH

[8] = tested on: cancer cell lines; assay: Proliferation of a wide variety of cancer cell lines; assay type: cell-based
[9] = tested on: xenografted human (HeLa) or syngeneic mouse (LL/2) tumors; assay: In vivo tumorigenesis experiments; parameters: species or system mice
In short: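 Tumour cells in DMEM were injected s.c. into the right flank of 6-week-old mice: HeLa at 5 × 10^5 into Nod/Scid mice, or LL/2 at 1 × 10^6 into C57Bl/6 mice. Groups of 6 received 50 mg/kg i.p. twice daily, starting day 1, 7 or 14 (HeLa, to day 28) or day 1, 7 or 10 (LL/2, to day 17). Controls received carrier solution. Tumours were measured by caliper every 2–3 days, volume = L × W² × 0.52. BrdU was detected in tumour sections with anti-BrdU antibody, DAPI counterstain (6 mice, 9 slices). Student's t test was used.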

[10] = molecular target: T2, BMK1; assay: in vitro kinase assay of BMK1 immunoprecipitated from HEK293 cells; assay type: biochemical; details: BMK1 immunoprecipitated from HEK293 co-transfected with MEK5D and BMK1
Target sequence in this assay (Q13164 whole entry, species assumed): as the sequence (Q13164 whole entry) above

CCOc1cc(N2CCC(O)CC2)ccc1Nc1ncc2c(n1)N(C)c1ccccc1C(=O)N2C [XMD8-92]
vasculature instability ([1]; XMD8-92-treated mice): No vasculature instability
plasma concentrations of drug ([1]; mice, IP dosing of 50 mg/kg, maintained throughout the 14 days): approximately 10 μM
displacement by XMD8-92 [2]: greater than 90%
Growth factor-induced activation of cellular ERK1/2 [3]: but not the structurally similar ERK1/2
bFGF induced angiogenesis in Matrigel plugs [4]: significantly inhibits
Growth factor-induced activation of cellular BMK1 [5]: effectively blocked
displacement by XMD8-92 [6]: greater than 90%
displacement by XMD8-92 [7]: greater than 90%
effect on proliferation [8]: inhibitory effect
incorporation of BrdU during tumor cell division ([9]; HeLa or LL/2 tumor sections, immuno-staining): effectively inhibited
inhibition of tumor growth ([9]; mice, 50 mg/kg twice a day intraperitoneally): 95%
side effects to the animals ([9]; tumor-bearing mice, 50 mg/kg twice a day intraperitoneally): without obvious side effects
BMK1 activity in in vitro kinase assays [10]: significantly reduced
